From ChEMBL document CHEMBL1122861, “Synthesis and activity profiles of novel cyclic opioid peptide monomers and dimers” (J Med Chem, 1985)
Where a SMILES comes first, the peptide text is derived from it. Bridges are numbered along the chain shown (N, C = ends). [ ]: non-standard residue; d: D form. Orn = NCCC[C@H](N)C(=O)O

Legend:
Cavia porcellus [1] = organism: Cavia porcellus; assay: Tested for inhibition of electrically evoked contractions of the guinea pig ileum(GPI).; type: functional
Procedure, shortened: (§1)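 Isolated tissue bioassay, electrically evoked contractions; inhibition measured. A log dose–response curve with [Leu5]enkephalin as standard was run on each ileum or vas preparation. Test-peptide IC50 values were normalized against that standard by a published procedure. Mean of three determinations ±SEM.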

Mus musculus = organism: Mus musculus; assay: Tested for inhibition of electrically evoked contractions of the mouse vas deferens(MVD).; type: functional; procedure, shortened: as §1
[2] = biological target: Delta-type opioid receptor (Rattus norvegicus, UniProt P33533); assay: Displacement of [3H]DSLET from Opioid receptor delta 1 from rat brain homogenate; type: tissue-based
Chain of Delta-type opioid receptor (P33533 whole entry): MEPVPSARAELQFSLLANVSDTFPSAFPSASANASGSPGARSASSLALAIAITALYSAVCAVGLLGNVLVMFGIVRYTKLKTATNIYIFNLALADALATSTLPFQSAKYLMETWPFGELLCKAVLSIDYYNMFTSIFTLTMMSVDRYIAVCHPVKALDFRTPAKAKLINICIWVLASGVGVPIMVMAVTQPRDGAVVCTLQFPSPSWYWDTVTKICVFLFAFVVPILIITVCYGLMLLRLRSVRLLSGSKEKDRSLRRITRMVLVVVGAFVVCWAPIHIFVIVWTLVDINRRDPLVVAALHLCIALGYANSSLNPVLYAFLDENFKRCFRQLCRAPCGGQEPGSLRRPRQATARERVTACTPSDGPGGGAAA

Mu-type opioid receptor = Mu-type opioid receptor (Rattus norvegicus, UniProt P33535); assay: Evaluated for its ability to displace [3H]DAGO binding to Opioid receptor mu 1 from rat brain homogenate; type: tissue-based
Chain of Mu-type opioid receptor (P33535 whole entry): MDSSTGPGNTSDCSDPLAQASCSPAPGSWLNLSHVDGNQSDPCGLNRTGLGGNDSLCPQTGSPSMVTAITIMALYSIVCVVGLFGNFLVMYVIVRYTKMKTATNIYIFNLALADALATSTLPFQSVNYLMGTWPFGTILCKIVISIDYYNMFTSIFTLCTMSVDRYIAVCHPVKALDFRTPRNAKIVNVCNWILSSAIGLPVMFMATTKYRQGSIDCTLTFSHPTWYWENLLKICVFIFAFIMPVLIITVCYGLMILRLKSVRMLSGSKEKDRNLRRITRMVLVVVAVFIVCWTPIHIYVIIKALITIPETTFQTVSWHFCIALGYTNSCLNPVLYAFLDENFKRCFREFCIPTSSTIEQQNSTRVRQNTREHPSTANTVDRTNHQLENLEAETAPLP

Cavia porcellus [3] = organism: Cavia porcellus; assay: Tested for sensitivity to naloxone in the guinea pig ileum assay.; type: functional
Procedure, shortened: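 Electrically stimulated guinea pig ileum. IC50 was determined with and without a fixed 5 nM naloxone. Ke for naloxone as antagonist was derived from the ratio of those IC50 values.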

Row | SMILES | IC50 (Cavia porcellus [1]) | IC50 (Mus musculus) | Ki [2] | Ki (Mu-type opioid receptor) | Ke (Cavia porcellus [3])
1 | NC(=O)[C@@H]1CCC(=O)NCCCC[C@@H](NC(=O)[C@@H](N)Cc2ccc(O)cc2)C(=O)N[C@@H](Cc2ccccc2)C(=O)N1 [listing 1 of 2 here] | 2.93 nM | 5.21 nM | 4.36 nM | 1.43 nM | 
2 | NC(=O)[C@@H]1CCC(=O)NCCCC[C@@H](NC(=O)[C@@H](N)Cc2ccc(O)cc2)C(=O)N[C@@H](Cc2ccccc2)C(=O)N1 [listing 2 of 2 here] |  |  |  |  | 1.8 nM
3 | CC(C)C[C@@H]1NC(=O)[C@H](NC(=O)[C@@H](N)Cc2ccc(O)cc2)CCCNC(=O)C[C@@H](C(N)=O)NC1=O | 5410 nM | 40400 nM | 8160 nM | 6800 nM | 
4 | NC(=O)[C@@H]1CCCCNC(=O)CC[C@@H](NC(=O)[C@@H](N)Cc2ccc(O)cc2)C(=O)N[C@@H](Cc2ccccc2)C(=O)N1 [listing 1 of 2 here] | 7.99 nM | 101 nM | 49.3 nM | 0.994 nM | 
5 | NC(=O)[C@@H]1CCCCNC(=O)CC[C@@H](NC(=O)[C@@H](N)Cc2ccc(O)cc2)C(=O)N[C@@H](Cc2ccccc2)C(=O)N1 [listing 2 of 2 here] |  |  |  |  | 0.81 nM
6 | NC(=O)[C@@H]1CCCNC(=O)C[C@@H](NC(=O)[C@@H](N)Cc2ccc(O)cc2)C(=O)N[C@@H](Cc2ccccc2)C(=O)N[C@H](C(N)=O)CCCNC(=O)C[C@@H](NC(=O)[C@@H](N)Cc2ccc(O)cc2)C(=O)N[C@@H](Cc2ccccc2)C(=O)N1 [listing 1 of 2 here] | 1160 nM | 579 nM | 129 nM | 85.9 nM | 
7 | NC(=O)[C@@H]1CCCNC(=O)C[C@@H](NC(=O)[C@@H](N)Cc2ccc(O)cc2)C(=O)N[C@@H](Cc2ccccc2)C(=O)N[C@H](C(N)=O)CCCNC(=O)C[C@@H](NC(=O)[C@@H](N)Cc2ccc(O)cc2)C(=O)N[C@@H](Cc2ccccc2)C(=O)N1 [listing 2 of 2 here] |  |  |  |  | 1.62 nM
8 | NC(=O)[C@@H]1CC(=O)NCCC[C@@H](NC(=O)[C@@H](N)Cc2ccc(O)cc2)C(=O)N[C@@H](Cc2ccccc2)C(=O)N[C@H](C(N)=O)CC(=O)NCCC[C@@H](NC(=O)[C@@H](N)Cc2ccc(O)cc2)C(=O)N[C@@H](Cc2ccccc2)C(=O)N1 [listing 1 of 2 here] | 111 nM | 99.1 nM | 42.2 nM | 25.6 nM | 
9 | NC(=O)[C@@H]1CC(=O)NCCC[C@@H](NC(=O)[C@@H](N)Cc2ccc(O)cc2)C(=O)N[C@@H](Cc2ccccc2)C(=O)N[C@H](C(N)=O)CC(=O)NCCC[C@@H](NC(=O)[C@@H](N)Cc2ccc(O)cc2)C(=O)N[C@@H](Cc2ccccc2)C(=O)N1 [listing 2 of 2 here] |  |  |  |  | 1.36 nM
10 | NC(=O)[C@@H]1CCC(=O)NCCC[C@@H](NC(=O)[C@@H](N)Cc2ccc(O)cc2)C(=O)NCC(=O)N1 | 8750 nM | > 40000 nM | 4990 nM | 1760 nM | 
11 | NC(=O)[C@@H]1CCCNC(=O)C[C@@H](NC(=O)[C@@H](N)Cc2ccc(O)cc2)C(=O)N[C@@H](Cc2ccccc2)C(=O)N1 (H-Y[dD]F[Orn]-NH2; lactam 2-4) [listing 1 of 2 here] | 522 nM | 8570 nM |  |  | 
12 | NC(=O)[C@@H]1CCCNC(=O)C[C@@H](NC(=O)[C@@H](N)Cc2ccc(O)cc2)C(=O)N[C@@H](Cc2ccccc2)C(=O)N1 (H-Y[dD]F[Orn]-NH2; lactam 2-4) [listing 2 of 2 here] |  |  |  |  | 1.28 nM
